The values below come from ChEMBL document CHEMBL1134405 (J Med Chem, 2001).

Usually EC50 stands for the concentration at which the effect is half-maximal. A word on the pA2: it is the negative logarithm of the molar antagonist concentration that doubles the agonist concentration needed for the same response. By IC50 is commonly meant the midpoint of a concentration-inhibition curve. The low end stands for greater potency, the high end for weaker potency.

The target of assay [1] is T1, Adenylate cyclase (Rattus norvegicus) (UniProt D4A3N4+P26770+Q04400+P26769+Q03343+P40146+Q8CFM9+P21932). As to the kind of experiment: Relative potency was evaluated by measuring potency for conversion of [alpha-32P]ATP to cyclic 3',5'-AMP relative to glucagon. Type of assay: protein assay.
Assay [2] addresses Glucagon receptor (Rattus norvegicus) (UniProt P30082). As to the kind of experiment: Relative binding by measuring competition for glucagon receptor between [125]glucagon and the compound. The procedure, abridged: (§1)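 Incubation 10 min at 30 °C, then ice cooling and filtration on 0.45 μm cellulose acetate, gamma counting. Nonspecific binding taken with 1024 nM unlabeled peptide and subtracted. Read as % inhibition of specific binding. Triplicates, repeated twice.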

Assay [3] shares this target. As to the kind of experiment: Relative binding was evaluated by measuring competition for glucagon receptor between [125I]glucagon and the compound.
The target in assay [4] is T1, Adenylate cyclase (Rattus norvegicus). As to the kind of experiment: Adenylate cyclase activity of the compound, evaluated for the percentage maximum stimulation. Type of assay: protein assay. The procedure, abridged:
(§2)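 Rat liver plasma membranes (male Sprague–Dawley, 200–250 g; sucrose-gradient purified), 35 μg protein in 0.1 mL with 1 mM [α-32P]ATP, 5 mM MgCl2, GTP, 1 mM EDTA, 1 mM cAMP plus [3H]cAMP tracer, 25 mM Tris pH 7.5, 0.4% BSA, phosphocreatine/creatine kinase regeneration. Labeled cAMP isolated by sequential Dowex and alumina chromatography.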

The target of assay [5] is Adenylate cyclase. Briefly: Adenylate cyclase activity of the compound, expressed as effective concentration. Type of assay: protein assay. Summed up:
as §2

Assay [6] deals with Adenylate cyclase. Briefly: Effective concentration required for 50% conversion of [alpha-32P]ATP to cyclic 3',5'-AMP. Type of assay: protein assay. The procedure, abridged:
as §2

Assay [7] concerns the target T1, Adenylate cyclase (Rattus norvegicus). Briefly: Maximum stimulation of adenylate cyclase. The class given is protein assay.
Assay [8] has the same target. Briefly: Adenylate cyclase stimulation; Inactive up to 100 uM. Type of assay: protein assay.
Assay [9] is described as follows: A dose-response plot was obtained by determining the response when the concentration of glucagon was varied while the concentration was kept same.
The target in assay [10] is Glucagon receptor (Rattus norvegicus) (UniProt P30082). Briefly: Compound was evaluated for its ability to displace radiolabeled glucagon (inactive up to 100 uM). Summed up: as §1
The target in assay [11] is T2, Glucagon receptor (Rattus norvegicus, UniProt P30082). As to the kind of experiment: IC50 value was expressed as inhibition of [125]glucagon specific binding. Summed up:
as §1

In assay [12] the target is T1, Adenylate cyclase (Rattus norvegicus). Briefly: Adenylate cyclase activity of the compound, expressed as effective concentration (inactive up to 100 uM). Type of assay: protein assay. Summed up: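 Adenylate cyclase in rat liver plasma membranes (35 μg protein), in 0.1 mL of 1 mM [α-32P]ATP, 5 mM MgCl2, […], 1 mM EDTA, 1 mM cAMP with [3H]cAMP tracer, 25 mM Tris pH 7.5, 0.4% BSA, plus a phosphocreatine/creatine phosphokinase regenerating system. [32P]cAMP isolated on Dowex and alumina columns.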

Assay [13] can be described thus: pA2 value, a dose-response plot was obtained by determining the response when the concentration of glucagon was varied while the concentration was kept same.
For assay [14], the target named is T2, Glucagon receptor. As to the kind of experiment: Compound was evaluated for its ability to displace radiolabeled glucagon. The procedure, abridged:
as §1

Assay [15] concerns the target T2, Glucagon receptor. Briefly: IC50 value was expressed for inhibition of [125]glucagon specific binding. The procedure, abridged: as §1

Calls of active or inactive are those of the source. The calls are words filed in the database; no cut-off is given here. Peptide text beside a SMILES is read from it.

Glucagon receptor (Rattus norvegicus), sequence (P30082 whole entry): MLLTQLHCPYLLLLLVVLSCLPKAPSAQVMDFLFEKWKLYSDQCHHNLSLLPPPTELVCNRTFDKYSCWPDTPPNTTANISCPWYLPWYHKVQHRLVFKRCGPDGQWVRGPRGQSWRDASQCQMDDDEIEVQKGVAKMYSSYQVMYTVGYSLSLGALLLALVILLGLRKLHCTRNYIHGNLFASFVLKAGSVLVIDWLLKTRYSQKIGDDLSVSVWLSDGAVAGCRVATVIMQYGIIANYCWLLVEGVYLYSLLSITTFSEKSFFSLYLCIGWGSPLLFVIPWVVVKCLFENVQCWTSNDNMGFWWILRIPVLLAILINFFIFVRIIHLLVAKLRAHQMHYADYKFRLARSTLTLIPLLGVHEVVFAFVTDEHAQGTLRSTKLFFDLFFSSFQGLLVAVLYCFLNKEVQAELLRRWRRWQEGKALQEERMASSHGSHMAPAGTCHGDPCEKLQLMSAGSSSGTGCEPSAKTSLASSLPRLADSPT
T2 sequence (P30082 whole entry): as above

With `CC(C)C[C@H](NC(=O)[C@H](Cc1ccc(O)cc1)NC(=O)[C@H](CCCCN)NC(=O)[C@H](CO)NC(=O)[C@H](Cc1ccc(O)cc1)NC(=O)[C@H](CC(=O)O)NC(=O)[C@H](CO)NC(=O)[C@@H](NC(=O)[C@H](Cc1ccccc1)NC(=O)[C@@H](NC(=O)CNC(=O)[C@H](CCC(N)=O)NC(=O)[C@H](CO)NC(=O)[C@@H](N)Cc1c[nH]cn1)[C@@H](C)O)[C@@H](C)O)C(=O)N[C@@H](CC(N)=O)C(=O)N[C@@H](CO)C(=O)N[C@@H](CCCN=C(N)N)C(=O)O`, the Relative potency in [1] is 0.0001%. In addition, the Relative binding in assay [2] amounted to 0.0001%.
As to H-HSQGTF-OH, the Relative potency in assay [1] is under 0.0001%. The compound also returned a Relative binding in assay [3] of under 0.0001%.
For the compound GLUCAGON [listing 1 of 2 here], the Relative binding in assay [2] was determined as 100%. Further, the Max stimulation in assay [4] is 100%.
On to `CC(C)C[C@H](NC(=O)[C@H](Cc1ccc(O)cc1)NC(=O)[C@H](CCCCN)NC(=O)[C@H](CO)NC(=O)[C@H](Cc1ccc(O)cc1)NC(=O)[C@H](CC(=O)O)NC(=O)[C@H](CO)NC(=O)[C@@H](NC(=O)[C@H](Cc1ccccc1)NC(=O)[C@@H](NC(=O)CNC(=O)[C@H](CCC(N)=O)NC(=O)[C@H](CO)NC(=O)[C@@H](N)Cc1c[nH]cn1)[C@@H](C)O)[C@@H](C)O)C(=O)N[C@@H](CC(=O)O)C(=O)N[C@@H](CO)C(=O)N[C@@H](CCCN=C(N)N)C(=O)N[C@@H](CCCN=C(N)N)C(=O)N[C@@H](C)C(=O)N[C@@H](CCC(N)=O)C(=O)N[C@@H](CC(=O)O)C(=O)N[C@@H](Cc1ccccc1)C(=O)N[C@H](C(=O)N[C@@H](CCC(N)=O)C(=O)O)C(C)C`, for which the Relative potency in [1] stood at 0.0002%. In assay [2], this compound showed a Relative binding of 0.0002%.
GLUCAGON [listing 2 of 2 here]: the EC50 on Adenylate cyclase [5] is 5.9 nM; at Adenylate cyclase [6], 8 nM.
In the case of `CSCC[C@H](NC(=O)[C@H](CC(C)C)NC(=O)[C@H](Cc1c[nH]c2ccccc12)NC(=O)[C@H](CCC(N)=O)NC(=O)[C@@H](NC(=O)[C@H](Cc1ccccc1)NC(=O)[C@H](CC(=O)O)NC(=O)[C@H](CCC(N)=O)NC(=O)[C@H](C)NC(=O)[C@H](CCCN=C(N)N)NC(=O)[C@H](CCCN=C(N)N)NC(=O)[C@H](CO)NC(=O)[C@H](CC(=O)O)NC(=O)[C@H](CC(C)C)NC(=O)[C@H](Cc1ccc2ccccc2c1)NC(=O)[C@H](CCCCN)NC(=O)[C@H](CO)NC(=O)[C@H](Cc1ccc2ccccc2c1)NC(C)=O)C(C)C)C(=O)N[C@@H](CC(N)=O)C(=O)N[C@H](C(N)=O)[C@@H](C)O` (HELM PEPTIDE1{[ac].[O=C([C@H](Cc1ccc2ccccc2c1)N[*:1])[*:2]].S.K.[O=C([C@H](Cc1ccc2ccccc2c1)N[*:1])[*:2]].L.D.S.R.R.A.Q.D.F.V.Q.W.L.M.N.T.[am]}$$$$V2.0), in [7], the Max stimulation was 0%. Also, the IA result in assay [8] is “Inactive up to 100 uM”. The same compound showed a pA2 in [9] of 6.87. This compound yielded a Relative binding in assay [2] of 0.19%.
The compound Ac-FTSDYSKYL-NH2 had a Max stimulation in assay [7] of 0%. Besides, the IA result in [10] and in assay [8] was “Inactive up to 100 uM” each time. Further, the Relative binding in assay [2] turned out to be 0%.
Consider `CSCC[C@H](NC(=O)[C@H](CC(C)C)NC(=O)[C@H](Cc1c[nH]c2ccccc12)NC(=O)[C@H](CCC(N)=O)NC(=O)[C@@H](NC(=O)[C@H](Cc1ccccc1)NC(=O)[C@H](CC(=O)O)NC(=O)[C@H](CCC(N)=O)NC(=O)[C@H](C)NC(=O)[C@H](CCCN=C(N)N)NC(=O)[C@H](CCCN=C(N)N)NC(=O)[C@H](CO)NC(=O)[C@H](CC(=O)O)NC(=O)[C@H](CC(C)C)NC(=O)[C@H](Cc1ccc(O)cc1)NC(=O)[C@H](CCCCN)NC(=O)[C@H](CO)NC(=O)[C@H](Cc1ccc(O)cc1)NC(=O)Cc1ccccc1)C(C)C)C(=O)N[C@@H](CC(N)=O)C(=O)N[C@H](C(N)=O)[C@@H](C)O` (HELM PEPTIDE1{[O=C(Cc1ccccc1)[*:2]].Y.S.K.Y.L.D.S.R.R.A.Q.D.F.V.Q.W.L.M.N.T.[am]}$$$$V2.0), for which, on Glucagon receptor [11], the half-inhibitory concentration (IC50) stood at 249 nM. Further, the pA2 in assay [9] is given as 7.37.
In turn, H-TFTSDYSKYLDS-NH2 came in with a Max stimulation in [7] of 0%. Besides, the IA entry in assay [10] and in assay [12] was “Inactive up to 100 uM” each time. The same compound showed a Relative binding in assay [2] of 0%.
On to Ac-FTSDYSKYLDSRRAQDFVQWLMNT-NH2, for which the IC50 on Glucagon receptor [11] was determined as 31 nM. The compound also had a pA2 in assay [9] of 6.57.
Take H-DSRRAQDFVQWL-NH2: in assay [7], the Max stimulation amounted to 0%. Besides, the IA entry in [10] and in assay [8] was “Inactive up to 100 uM” in each case. Moreover, the Relative binding in [2] was found to be 0%.
H-HSQGTFTSDYS-NH2: the Max stimulation in [7] turned out to be 0%. Further, the IA entry in assay [10] and in assay [12] was “Inactive up to 100 uM” each time. Moreover, the Relative binding in [2] came out at 0%.
As to `CSCC[C@H](NC(=O)[C@H](CC(C)C)NC(=O)[C@H](Cc1c[nH]c2ccccc12)NC(=O)[C@H](CCC(N)=O)NC(=O)[C@@H](NC(=O)[C@H](Cc1ccccc1)NC(=O)[C@H](CC(=O)O)NC(=O)[C@H](CCC(N)=O)NC(=O)[C@H](C)NC(=O)[C@H](CCCN=C(N)N)NC(=O)[C@H](CCCN=C(N)N)NC(=O)[C@H](CO)NC(=O)[C@H](CC(=O)O)NC(=O)[C@H](CC(C)C)NC(=O)[C@H](Cc1ccc(O)cc1)NC(=O)[C@H](CCCCN)NC(=O)[C@H](CO)NC(=O)[C@H](Cc1ccc(O)cc1)NC(=O)CCCCCc1ccccc1)C(C)C)C(=O)N[C@@H](CC(N)=O)C(=O)N[C@H](C(N)=O)[C@@H](C)O` (HELM PEPTIDE1{[O=C(CCCCCc1ccccc1)[*:2]].Y.S.K.Y.L.D.S.R.R.A.Q.D.F.V.Q.W.L.M.N.T.[am]}$$$$V2.0), the pA2 in assay [9] is given as 7.37.
Regarding H-YSKYLDSRRAQ-NH2, the Max stimulation in assay [7] is 0%. For the same compound, the IA entry in assay [10] and in assay [8] was “Inactive up to 100 uM” each time. For the same compound, the Relative binding in assay [2] amounted to 0%.
For `CSCC[C@H](NC(=O)[C@H](CC(C)C)NC(=O)[C@H](Cc1c[nH]c2ccccc12)NC(=O)[C@H](CCC(N)=O)NC(=O)[C@@H](NC(=O)[C@H](Cc1ccccc1)NC(=O)[C@H](CC(=O)O)NC(=O)[C@H](CCC(N)=O)NC(=O)[C@H](C)NC(=O)[C@H](CCCN=C(N)N)NC(=O)[C@H](CCCN=C(N)N)NC(=O)[C@H](CO)NC(=O)[C@H](CC(=O)O)NC(=O)[C@H](CC(C)C)NC(=O)[C@H](Cc1ccc(O)cc1)NC(=O)[C@H](CCCCN)NC(=O)[C@H](CO)NC(=O)[C@H](Cc1ccc(O)cc1)NC(=O)[C@H](CCC(=O)O)NC(=O)[C@H](CO)NC(=O)[C@@H](NC(=O)[C@H](Cc1ccccc1)NC(=O)[C@@H](NC(=O)CNC(=O)[C@H](CCC(N)=O)NC(=O)[C@@H](N)CO)[C@@H](C)O)[C@@H](C)O)C(C)C)C(=O)N[C@@H](CC(N)=O)C(=O)N[C@H](C(N)=O)[C@@H](C)O`, in [13], the pA2 came to 7.25. On Glucagon receptor [14], this compound showed an IC50 of 3.75 nM.
Take `CC(C)C[C@H](NC(=O)[C@H](Cc1ccc(O)cc1)NC(=O)[C@H](CCCCN)NC(=O)[C@H](CO)NC(=O)[C@H](Cc1ccc(O)cc1)NC(=O)[C@H](CC(=O)O)NC(=O)[C@H](CO)NC(=O)[C@@H](NC(=O)[C@H](Cc1ccccc1)NC(=O)[C@@H](NC(=O)CNC(=O)[C@H](CCC(N)=O)NC(=O)[C@H](CO)NC(=O)[C@@H](N)Cc1c[nH]cn1)[C@@H](C)O)[C@@H](C)O)C(=O)N[C@@H](CC(=O)O)C(=O)O`: the Relative potency in assay [1] is under 0.0001%. Besides, in [2], the Relative binding is under 0.0001%.
On to `CSCC[C@H](NC(=O)[C@H](CC(C)C)NC(=O)[C@H](Cc1c[nH]c2ccccc12)NC(=O)[C@H](CCC(N)=O)NC(=O)[C@@H](NC(=O)[C@H](Cc1ccccc1)NC(=O)[C@H](CC(=O)O)NC(=O)[C@H](CCC(N)=O)NC(=O)[C@H](C)NC(=O)[C@H](CCCN=C(N)N)NC(=O)[C@H](CCCN=C(N)N)NC(=O)[C@H](CO)NC(=O)[C@H](CC(=O)O)NC(=O)[C@H](CC(C)C)NC(=O)[C@H](Cc1ccc2ccccc2c1)NC(=O)[C@H](CCCCN)NC(=O)[C@H](CO)NC(=O)[C@H](Cc1ccc(O)cc1)NC(=O)CCCc1ccccc1)C(C)C)C(=O)N[C@@H](CC(N)=O)C(=O)N[C@H](C(N)=O)[C@@H](C)O` (HELM PEPTIDE1{[O=C(CCCc1ccccc1)[*:2]].Y.S.K.[O=C([C@H](Cc1ccc2ccccc2c1)N[*:1])[*:2]].L.D.S.R.R.A.Q.D.F.V.Q.W.L.M.N.T.[am]}$$$$V2.0), for which, in [13], the pA2 is 6.7. The half-maximal inhibitory concentration (IC50) at Glucagon receptor [15] stood at 781 nM.
For the compound H-SQGTTSEYSKYLDSRRAQDFVQWLMNT-NH2, the pA2 in assay [13] is given as 8.2. Also, at Glucagon receptor [14], the IC50 came to 48 nM.
